Assay: Phase 1 pharmacokinetics of ilorasertib in plasma
Assay type: in vivo, human
Conditions: for AUC(0-t) / Cmax / Tmax / half-life / AUC(0-inf): human, plasma; for half-life: t1/2, arm D
Method in brief: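 Arm A patients took oral test compound once weekly, in the morning, on days 1, 8 and 15 of 28-day cycles, at 10–690 mg. Plasma was sampled intensively up to 72 h after dosing on days 1 and 15. Noncompartmental analysis gave Cmax, Tmax, t½, AUCt and AUC∞, plus dose-normalized values. Results are summarized by dose level as mean ± SD, with individual values where N=1.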

[1] = arm A, oral once weekly, first dose, 10 mg, N=3, mean ± SD
[2] = arm A, oral once weekly, first dose, 20 mg, N=1
[3] = arm A, oral once weekly, first dose, 40 mg, N=1
[4] = arm A, oral once weekly, first dose, 80 mg, N=2, mean ± SD
[5] = arm A, oral once weekly, first dose, 160 mg, N=3, mean ± SD
[6] = arm A, oral once weekly, first dose, 240 mg, N=5, mean ± SD
[7] = arm A, oral once weekly, first dose, 340 mg, N=3, mean ± SD
[8] = arm A, oral once weekly, first dose, 440 mg, N=4, mean ± SD
[9] = arm A, oral once weekly, first dose, 540 mg, N=3, mean ± SD
[10] = arm A, oral once weekly, first dose, 640 mg, N=6, mean ± SD
[11] = arm A, oral once weekly, first dose, 690 mg, N=1
[12] = arm A, oral once weekly, first dose, all doses, N=32, mean ± SD
[13] = iv, 32 mg, arm D, IV infusion, 32 mg, day 1, N=4, mean ± SD
[14] = iv, 32 mg, arm D, IV infusion, 32 mg, day 15, N=3, mean ± SD
[15] = po, 40 mg, arm A, oral once weekly, first dose, N=1

## Nc1ncc(-c2cnn(CCO)c2)c2scc(-c3ccc(NC(=O)Nc4cccc(F)c4)cc3)c12 [Ilorasertib]
Arm A, oral
  coefficient of variation for dose-normalized Cmax: approximately 66%
[1]
  AUC0–24/D (dose-normalized AUC0–24): 65.8 ± 35.0 ng·h/mL/mg
  AUC∞/D (dose-normalized AUC∞): 70.9 ± 37.9 ng·h/mL/mg
  Cmax/D (dose-normalized Cmax): 3.74 ± 1.56 ng/mL/mg
[2]
  AUC0–24/D (dose-normalized AUC0–24): 27.2 ng·h/mL/mg
  AUC∞/D (dose-normalized AUC∞): 28.5 ng·h/mL/mg
  Cmax/D (dose-normalized Cmax): 2.98 ng/mL/mg
[3]
  AUC0–24/D (dose-normalized AUC0–24): 43.9 ng·h/mL/mg
  AUC∞/D (dose-normalized AUC∞): 45.8 ng·h/mL/mg
  Cmax/D (dose-normalized Cmax): 4.95 ng/mL/mg
[4]
  AUC0–24/D (dose-normalized AUC0–24): 15.2 ± 5.10 ng·h/mL/mg
  AUC∞/D (dose-normalized AUC∞): 15.7 ± 5.18 ng·h/mL/mg
  Cmax/D (dose-normalized Cmax): 1.44 ± 4.90 ng/mL/mg
[5]
  AUC0–24/D (dose-normalized AUC0–24): 19.4 ± 8.86 ng·h/mL/mg
  AUC∞/D (dose-normalized AUC∞): 20.2 ± 9.28 ng·h/mL/mg
  Cmax/D (dose-normalized Cmax): 1.86 ± 0.98 ng/mL/mg
[6]
  AUC0–24/D (dose-normalized AUC0–24): 16.6 ± 12.4 ng·h/mL/mg
  AUC∞/D (dose-normalized AUC∞): 17.5 ± 13.5 ng·h/mL/mg
  Cmax/D (dose-normalized Cmax): 1.22 ± 0.59 ng/mL/mg
[7]
  AUC0–24/D (dose-normalized AUC0–24): 16.9 ± 2.56 ng·h/mL/mg
  AUC∞/D (dose-normalized AUC∞): 17.7 ± 2.09 ng·h/mL/mg
  Cmax/D (dose-normalized Cmax): 1.74 ± 1.0 ng/mL/mg
[8]
  AUC0–24/D (dose-normalized AUC0–24): 30.7 ± 17.1 ng·h/mL/mg
  AUC∞/D (dose-normalized AUC∞): 32.1 ± 18.0 ng·h/mL/mg
  Cmax/D (dose-normalized Cmax): 2.88 ± 1.89 ng/mL/mg
[9]
  AUC0–24/D (dose-normalized AUC0–24): 10.7 ± 2.0 ng·h/mL/mg
  AUC∞/D (dose-normalized AUC∞): 11.1 ± 2.28 ng·h/mL/mg
  Cmax/D (dose-normalized Cmax): 0.964 ± 0.183 ng/mL/mg
[10]
  AUC0–24/D (dose-normalized AUC0–24): 30.7 ± 23.1 ng·h/mL/mg
  AUC∞/D (dose-normalized AUC∞): 31.7 ± 23.4 ng·h/mL/mg
  Cmax/D (dose-normalized Cmax): 2.42 ± 1.57 ng/mL/mg
[11]
  AUC0–24/D (dose-normalized AUC0–24): 11.7 ng·h/mL/mg
  AUC∞/D (dose-normalized AUC∞): 12.3 ng·h/mL/mg
  Cmax/D (dose-normalized Cmax): 1.22 ng/mL/mg
[12]
  AUC0–24/D (dose-normalized AUC0–24): 26.3 ± 21.3 ng·h/mL/mg
  AUC∞/D (dose-normalized AUC∞): 27.6 ± 22.7 ng·h/mL/mg
  Cmax/D (dose-normalized Cmax): 2.16 ± 1.43 ng/mL/mg
Arm B, between days 1 and 15, multiple doses
  accumulation of study drug: no apparent accumulation
Arm C, oral ilorasertib with azacitidine
  pharmacokinetic interaction between ilorasertib and azacitidine: no apparent pharmacokinetic drug-drug interaction
Arm D, IV dosing
  time of peak plasma concentrations: end of the 4-hour infusion
iv, 32 mg, AUC0–24, arm D, IV infusion, 32 mg, day 1, N=4, mean ± SD
  AUC(0-t): 4980 ± 3900 ng·h/mL
iv, 32 mg, AUC0–24, arm D, IV infusion, 32 mg, day 15, N=3, mean ± SD
  AUC(0-t): 8220 ± 9110 ng·h/mL
[13]
  Cmax: 587 ± 360 ng/mL
  Tmax: 4.1 ± 0.3 h
[14]
  Cmax: 414 ± 140 ng/mL
  Tmax: 3.9 h
iv, 32 mg, IV infusion, 32 mg, day 1, N=4
  half-life: 6.2 ± 5.1 h
iv, 32 mg, IV infusion, 32 mg, day 15, N=3
  half-life: 5.8 ± 20.6 h
po, 10 mg
  AUC(0-inf): 710 ± 380 ng·h/mL
po, 10 mg, AUC0–24, arm A, oral once weekly, first dose, N=3, mean ± SD
  AUC(0-t): 660 ± 350 ng·h/mL
po, 20 mg
  AUC(0-inf): 570 ng·h/mL
po, 20 mg, arm A, oral once weekly, first dose, N=1
  Cmax: 60 ng/mL
po, 40 mg
  AUC(0-inf): 1830 ng·h/mL
[15]
  Cmax: 198 ng/mL
  Tmax: 3 h
po, 80 mg
  AUC(0-inf): 1260 ± 410 ng·h/mL
  AUC(0-t): 1220 ± 410 ng·h/mL
po, 160 mg
  AUC(0-inf): 3240 ± 1490 ng·h/mL
po, 240 mg
  AUC(0-inf): 4190 ± 3230 ng·h/mL
po, 320 mg, AUC0–24, arm B, oral twice weekly, 320 mg, day 1, N=6, mean ± SD
  AUC(0-t): 29700 ± 19000 ng·h/mL
po, 320 mg, AUC0–24, arm B, oral twice weekly, 320 mg, day 15, N=4, mean ± SD
  AUC(0-t): 30700 ± 15000 ng·h/mL
po, 340 mg
  AUC(0-inf): 6010 ± 710 ng·h/mL
po, 440 mg
  AUC(0-inf): 14100 ± 7940 ng·h/mL

Source: PMC5563391 (Investigational new drugs, 2015)
